The values that follow come from paper PMC6558985 (Nature chemical biology, 2019).

Numbering of substitutions follows the chain as printed.

One test has as its target T1, Dm-spastin WT (Drosophila melanogaster, UniProt Q8I0P1, DEL311-372).
T1 sequence (Q8I0P1 with tags, fused parts or gaps DEL311-372 limits assumed): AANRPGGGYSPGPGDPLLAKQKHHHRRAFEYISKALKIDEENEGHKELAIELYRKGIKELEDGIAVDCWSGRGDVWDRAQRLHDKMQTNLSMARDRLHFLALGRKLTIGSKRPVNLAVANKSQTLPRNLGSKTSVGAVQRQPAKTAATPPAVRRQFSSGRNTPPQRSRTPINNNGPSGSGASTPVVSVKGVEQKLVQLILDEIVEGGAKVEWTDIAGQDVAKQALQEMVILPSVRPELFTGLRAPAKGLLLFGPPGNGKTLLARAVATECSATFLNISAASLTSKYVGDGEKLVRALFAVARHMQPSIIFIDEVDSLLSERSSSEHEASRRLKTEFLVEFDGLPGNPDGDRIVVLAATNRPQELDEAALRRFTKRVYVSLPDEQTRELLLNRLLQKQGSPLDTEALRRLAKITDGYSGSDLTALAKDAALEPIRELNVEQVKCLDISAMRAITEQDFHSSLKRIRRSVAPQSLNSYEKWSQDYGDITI
Nature of the test: Steady-state ATPase activity, NADH-coupled assay, Dm-spastin wildtype. The test is classed as biochemical, D. melanogaster. The essentials:
(§1)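 Recombinant Dm-spastin, wildtype or point mutants, assayed by steady-state ATPase with NADH-coupled read-out at 0.5 mM MgATP over a test-compound concentration series. Data were fit to a sigmoidal dose-response equation to give IC50, average ± s.d., n = 3. Separately, rates across ATP concentrations were fit to a cooperative Michaelis-Menten equation for kcat and K1/2.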

Test [1] has as its system Dm-spastin, Hs-FIGL1, Hs-PCH2, Mm-VCP, Xl-katanin. Nature of the test: Screen of selected kinase inhibitors against five AAA proteins. The test is classed as biochemical. The following applies: 10 µM compound, 0.5 mM ATP. The essentials: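 Five recombinant AAA proteins (Dm-spastin, Hs-FIGL1, Hs-PCH2, Mm-VCP, Xl-katanin) were screened for ATPase activity with each test compound at 10 µM and 0.5 mM MgATP. Activity is expressed as percent of the DMSO control, average of n = 2, binned in 10% steps.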

A further test concerns the target T2, Hs-FIGL1 (Homo sapiens, UniProt Q6PIW4).
T2 sequence (Q6PIW4 288-674): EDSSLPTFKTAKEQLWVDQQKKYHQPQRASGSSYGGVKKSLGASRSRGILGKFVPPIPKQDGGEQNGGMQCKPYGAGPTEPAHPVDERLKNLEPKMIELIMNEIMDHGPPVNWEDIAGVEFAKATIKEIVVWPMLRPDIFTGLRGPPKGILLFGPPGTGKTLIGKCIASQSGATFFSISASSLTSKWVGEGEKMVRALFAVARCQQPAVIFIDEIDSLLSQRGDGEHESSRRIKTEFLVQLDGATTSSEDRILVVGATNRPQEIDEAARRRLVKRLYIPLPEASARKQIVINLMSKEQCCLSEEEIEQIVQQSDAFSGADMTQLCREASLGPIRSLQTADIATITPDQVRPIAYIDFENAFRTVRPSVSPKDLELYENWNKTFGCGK
Nature of the test: Steady-state ATPase activity, NADH-coupled assay, Hs-FIGL1. The test is classed as biochemical. The following applies: 10 µM compound, 0.5 mM MgATP. Put shortly:
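Recombinant AAA protein constructs assayed by steady-state ATPase with NADH-coupled read-out at 0.5 mM MgATP, with test compound at 2 µM or 10 µM. Activity is reported as percent of steady-state ATPase activity, average ± s.d., n = 3.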

The next test has as its target T3, Dm-spastin Q488V (Drosophila melanogaster, UniProt Q8I0P1, DEL311-372/Q488V).
T3 sequence (Q8I0P1 with tags, fused parts or gaps DEL311-372/Q488V limits assumed): T1 sequence (Q8I0P1 with tags, fused parts or gaps DEL311-372 limits assumed) with Q218V
Nature of the test: Steady-state ATPase activity, NADH-coupled assay, Dm-spastin Q488V. The test is classed as biochemical, D. melanogaster. The essentials: as §1

Another test addresses T4, Dm-spastin N527C (Drosophila melanogaster, UniProt Q8I0P1, DEL311-372/N527C).
T4 sequence (Q8I0P1 with tags, fused parts or gaps DEL311-372/N527C limits assumed): T1 sequence (Q8I0P1 with tags, fused parts or gaps DEL311-372 limits assumed) with N257C
Nature of the test: Steady-state ATPase activity, NADH-coupled assay, Dm-spastin N527C. The test is classed as biochemical, D. melanogaster. Put shortly: as §1

Another test has as its target T5, Dm-spastin S689A (Drosophila melanogaster, UniProt Q8I0P1, DEL311-372/S689A).
T5 sequence (Q8I0P1 with tags, fused parts or gaps DEL311-372/S689A limits assumed): T1 sequence (Q8I0P1 with tags, fused parts or gaps DEL311-372 limits assumed) with S419A
Nature of the test: Steady-state ATPase activity, NADH-coupled assay, Dm-spastin S689A. Format: biochemical, D. melanogaster. Put shortly:
as §1

The target of another test is T6, Dm-spastin N527T (Drosophila melanogaster, UniProt Q8I0P1, DEL311-372/N527T).
T6 sequence (Q8I0P1 with tags, fused parts or gaps DEL311-372/N527T limits assumed): T1 sequence (Q8I0P1 with tags, fused parts or gaps DEL311-372 limits assumed) with N257T
Nature of the test: Steady-state ATPase activity, NADH-coupled assay, Dm-spastin N527T. Format: biochemical, D. melanogaster. The essentials:
as §1

For another test, the target named is T7, Dm-spastin T692A (Drosophila melanogaster, UniProt Q8I0P1, DEL311-372/T692A).
T7 sequence (Q8I0P1 with tags, fused parts or gaps DEL311-372/T692A limits assumed): T1 sequence (Q8I0P1 with tags, fused parts or gaps DEL311-372 limits assumed) with T422A
Nature of the test: Steady-state ATPase activity, NADH-coupled assay, Dm-spastin T692A. Format: biochemical, D. melanogaster. Put shortly:
as §1

In the next test the target is T8, Dm-spastin (Drosophila melanogaster, UniProt Q8I0P1, DEL311-372).
T8 sequence (Q8I0P1 with tags, fused parts or gaps DEL311-372 limits assumed): T1 sequence (Q8I0P1 with tags, fused parts or gaps DEL311-372 limits assumed)
Nature of the test: In vitro microtubule-severing assay. The test is classed as biochemical, D. melanogaster. The following applies: 2 µM inhibitor, 0.5 mM MgATP, 15 nM Dm-spastin.

For a further test, the target named is T9, Hs-spastin (Homo sapiens, UniProt Q9UBP0).
T9 sequence (Q9UBP0 229-616): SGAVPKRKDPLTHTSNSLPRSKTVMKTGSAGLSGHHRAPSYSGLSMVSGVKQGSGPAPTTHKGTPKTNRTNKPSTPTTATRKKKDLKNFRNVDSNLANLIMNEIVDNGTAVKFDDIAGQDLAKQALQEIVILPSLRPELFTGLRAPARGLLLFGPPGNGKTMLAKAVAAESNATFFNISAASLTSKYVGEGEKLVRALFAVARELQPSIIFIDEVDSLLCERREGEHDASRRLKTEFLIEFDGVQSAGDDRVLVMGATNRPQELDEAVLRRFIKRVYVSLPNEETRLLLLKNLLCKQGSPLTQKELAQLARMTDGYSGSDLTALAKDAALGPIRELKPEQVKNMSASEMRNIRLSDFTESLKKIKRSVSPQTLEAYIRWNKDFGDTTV
Nature of the test: Steady-state ATPase activity, NADH-coupled assay, Hs-spastin wildtype. Format: biochemical. Put shortly: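 Recombinant human spastin purified from E. coli. Steady-state ATPase inhibition was measured over a test-compound concentration series at 1 mM ATP. IC50 reported as average ± s.d., n = 3.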

In the case of `N#CCc1ccc(Nc2nc(Nc3cc(C4CC4)[nH]n3)c3ccccc3n2)cc1` [compound 1, 2-(4-((4-((5-cyclopropyl-1H-pyrazol-3-yl)amino)quinazolin-2-yl)amino)phenyl)acetonitrile, reference compound], the “inhibition of the ATPase activity of Dm-spastin” value on Dm-spastin WT (10 µM compound, 0.5 mM MgATP) was “substantially inhibited”. Moreover, the “potency of Dm-spastin inhibition (dose-dependent analysis)” value at Dm-spastin WT (0.5 mM MgATP, IC50 not determined) is recorded as “micromolar range”. Further, the “inhibition of ATPase activity of at least one of five AAA proteins” value in [1] was > 50%. Besides, the “inhibition of Hs-FIGL1 ATPase activity” value against Hs-FIGL1 was “also inhibited Hs-FIGL1”.
The IC50 is the concentration needed to halve the response being measured. A higher IC50 goes with lower potency. For `CN1CCN(c2nc(Nc3cc(-c4ccccc4)[nH]n3)c3ccccc3n2)CC1` [compound 4, 2-(4-methylpiperazin-1-yl)-N-(5-phenyl-1H-pyrazol-3-yl)quinazolin-4-amine], the IC50 was ~12500 nM against Dm-spastin Q488V; 2900 ± 500 nM on Dm-spastin N527C; 900 ± 200 nM at Dm-spastin S689A; 1000 ± 600 nM on Dm-spastin WT; > 30000 nM against Dm-spastin N527T; 1500 ± 400 nM against Dm-spastin T692A. In addition, at Dm-spastin N527C (P-loop mutation), the “reduction of potency by N527C mutation relative to Dm-spastin WT” value is given as ~ 3 fold. Moreover, the “change of potency by S689A mutation relative to Dm-spastin WT” value on Dm-spastin S689A (sensor-II mutation) is reported as “no substantial difference”. Moreover, the “selectivity for Dm-spastin over four other AAA proteins” value on Dm-spastin WT (2 µM (Fig. 2 legend; text says 10 µM), 0.5 mM MgATP) was “increased selectivity for Dm-spastin”. The “effect on K1/2 of Dm-spastin across a range of ATP concentrations” value at Dm-spastin WT (MgATP 0.027 to 3 mM) is reported as “increases in K1/2 at higher compound concentrations”. For the same compound, the “effect on kcat of Dm-spastin across a range of ATP concentrations” value on Dm-spastin WT (MgATP 0.027 to 3 mM) was “not substantial changes in kcat”. For the same compound, the “reduction of potency by T692A mutation relative to Dm-spastin WT” value at Dm-spastin T692A (sensor-II mutation) is on record as ~ 2 fold.
Turning to `C[C@@H]1CNCCN1c1nc(Nc2cc(C(C)(C)C)[nH]n2)c2ccccc2n1` [compound 5, (R)-N-(5-(tert-butyl)-1H-pyrazol-3-yl)-2-(2-methyl-piperazin-1-yl)quinazolin-4-amine], the Dm-spastin dependent microtubule-severing result at Dm-spastin is reported as “blocked”. On Dm-spastin WT, this compound gave an IC50 of 106 ± 35 nM. The “potency on Dm-spastin ATPase relative to compound 4 (more potent)” value on Dm-spastin WT (0.5 mM MgATP) is ~ 10 fold.
In turn, `C[C@@H]1CNCCN1c1nc(Nc2cc(C(C)(C)C)[nH]n2)c2cc[nH]c2n1` [compound 6, (R)-N-(5-(tert-butyl)-1H-pyrazol-3-yl)-2-(2-methylpiperazin-1-yl)-7H-pyrrolo[2,3-d]pyrimidin-4-amine] gave an IC50 at Hs-spastin of 132 ± 55 nM. For the same compound, on Hs-spastin (1 mM ATP), the “improved potency on Hs-spastin with respect to compound 5” value is ~ 30 fold.
